From ChEMBL document CHEMBL1221294, “Novel nucleosides as potent influenza viral inhibitors” (Bioorg Med Chem, 2010)
Converted amounts (≈) assume the structure as drawn. The source made the active and inactive calls. The rule behind the calls is not given here.

What was measured:
Influenza B virus [1] = test: Antiviral activity against Influenza B virus Florida/4/2006 infected in MDCK cells at up to 100 uM; assay type: functional, cell-based; details: B/Florida/4/2006
Influenza A virus [2] = test: Antiviral activity against Influenza A virus H5N1 Vietnam/1203/2004H infected in MDCK cells at up to 100 uM; assay type: functional, organism-based; details: A/Viet Nam/1203/2004(H5N1)
Influenza B virus [3] = test: Antiviral activity against Influenza B virus Florida/4/2006 infected in MDCK cells; assay type: functional, cell-based; details: B/Florida/4/2006, MDCK
MDCK = test: Cytotoxicity against MDCK cells; assay type: cell-based; details: Canis lupus familiaris
Summary of the method: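 Run in MDCK cells, two uninfected toxicity-control wells per compound concentration alongside the infected wells. Neutral red uptake in these wells is read spectrophotometrically to give an NR IC50. The wells are also examined microscopically against untreated normal cells for enlargement, granularity, rounding, detachment and similar changes. The IC50 from these observations is derived by regression analysis.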

Influenza A virus [4] = test: Antiviral activity against Influenza A virus H5N1 Vietnam/1203/2004H infected in MDCK cells; assay type: functional, organism-based; details: A/Viet Nam/1203/2004(H5N1)
[5] = Selectivity index, IC50 for MDCK cells to EC50 for Influenza B virus Florida/4/2006 infected in MDCK cells assessed as increase of neutral red uptake; assay type: functional
Summary of the method: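 Run in MDCK cells. Antiviral EC50 comes from neutral red uptake, since undamaged cells take up more dye, read on a microplate reader. Cytotoxicity uses neutral red in uninfected, compound-treated toxicity control wells run alongside, read spectrophotometrically to give NR IC50. SI = IC50/EC50.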

[6] = Selectivity index, IC50 for MDCK cells to EC50 for Influenza B virus Florida/4/2006 infected in MDCK cells assessed as reduction of virus-induced cytopathogenicity by confocal microscopic analysis; assay type: functional
Summary of the method: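 CPE inhibition in MDCK cells, scored microscopically. At each concentration, two uninfected treated wells are examined for morphology changes against normal control cells: enlargement, granularity, ragged edges, filmy appearance, rounding or detachment. Cytotoxic IC50 is found by regression analysis. SI = IC50/EC50.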

Influenza B virus [7] = test: Antiviral activity against Influenza B virus Florida/4/2006 infected in MDCK cells assessed as reduction of viral yeild; assay type: functional; details: B/Florida/4/2006, MDCK
Influenza A virus [8] = test: Antiviral activity against Influenza A virus H5N1 Vietnam/1203/2004H infected in MDCK cells assessed as reduction of virus-induced cytopathogenicity by confocal microscopic analysis; assay type: functional, organism-based; details: A/Viet Nam/1203/2004(H5N1)
Influenza B virus [9] = test: Antiviral activity against Influenza B virus Florida/4/2006 infected in MDCK cells assessed as reduction of virus-induced cytopathogenicity by confocal microscopic analysis; assay type: functional, cell-based; details: B/Florida/4/2006, MDCK
[10] = Selectivity index, IC50 for MDCK cells to EC90 for Influenza B virus Florida/4/2006 infected in MDCK cells assessed as reduction of viral yield; assay type: functional
Summary of the method: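 Retest in MDCK cells of compounds active by neutral red, with virus yield reduction measured on the same plate as CPE inhibition. A known active drug is the parallel positive control. EC90 is the concentration lowering virus yield by 1 log10. SI is the ratio of cytotoxic IC50 to EC90.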

Influenza A virus [11] = test: Antiviral activity against Influenza A virus H5N1 Vietnam/1203/2004H infected in MDCK cells assessed as reduction of viral yeild; assay type: functional; details: A/Viet Nam/1203/2004(H5N1)
Influenza A virus [12] = test: Antiviral activity against Influenza A virus H5N1 Vietnam/1203/2004H infected in MDCK cells assessed as increase of neutral red uptake; assay type: functional, organism-based; details: A/Viet Nam/1203/2004(H5N1)
Summary of the method: (§1)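 Neutral red dye uptake read-out run in MDCK cells. Cells not damaged by virus take up more dye, which is measured on a microplate reader. The EC50 is derived from dye uptake.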

Influenza B virus [13] = test: Antiviral activity against Influenza B virus Florida/4/2006 infected in MDCK cells assessed as increase of neutral red uptake; assay type: functional, cell-based; details: B/Florida/4/2006, MDCK; summary of the method: as §1

| Structure (SMILES) | Activity (Influenza B virus [1]) | Activity (Influenza A virus [2]) | EC50 (Influenza B virus [3]) [µg/mL] | IC50 (MDCK) [µg/mL] | EC50 (Influenza A virus [4]) [µg/mL] | further results |
| --- | --- | --- | --- | --- | --- | --- |
| CN1CCN(c2ncnc3c2ncn3[C@H]2O[C@H](CO)[C@](C)(O)[C@@]2(C)F)CC1 | inactive | inactive | – | – | – | – |
| CC(=O)O[C@@]1(C)[C@@H](COC(=O)c2ccccc2)O[C@@H](n2cnc3c(N4CCOCC4)ncnc32)[C@]1(C)F | – | – | 25 (≈ 48.7 µM) | > 100 | 24 (≈ 46.7 µM) | – |
| CC(=O)O[C@@]1(C)[C@@H](COC(=O)c2ccccc2)O[C@@H](n2cnc3c(NC4CCC4)ncnc32)[C@]1(C)F | – | – | 27 (≈ 54.3 µM) | > 100 | 23 (≈ 46.2 µM) | – |
| CCOc1ncnc2c1ncn2[C@H]1O[C@H](CO)[C@](C)(O)[C@@]1(C)F | inactive | inactive | – | – | – | – |
| CC(=O)O[C@]1(C)[C@@H](COC(=O)c2ccccc2)O[C@@H](n2cnc3c(Cl)ncnc32)[C@]1(C)F | – | – | > 100 | > 100 | > 100 | – |
| CC(=O)O[C@@]1(C)[C@@H](COC(=O)c2ccccc2)O[C@H](n2cnc3c(Cl)ncnc32)[C@]1(C)F | inactive | inactive | – | – | – | – |
| C[C@]1(O)[C@@H](CO)O[C@H](n2cnc3c(NCc4ccco4)ncnc32)[C@]1(C)F | inactive | inactive | – | – | – | – |
| CC(=O)O[C@@]1(C)[C@@H](COC(=O)c2ccccc2)O[C@H](n2cnc3c(NC4CCC4)ncnc32)[C@]1(C)F | inactive | inactive | – | – | – | – |
| CC(=O)O[C@@]1(C)[C@@H](COC(=O)c2ccccc2)O[C@H](n2cnc3c(NCc4ccco4)ncnc32)[C@]1(C)F | inactive | inactive | – | – | – | – |
| CC(=O)O[C@@]1(C)[C@@H](COC(=O)c2ccccc2)O[C@H](n2cnc3c(NCc4ccc(F)cc4)ncnc32)[C@]1(C)F | inactive | inactive | – | – | – | – |
| CCOc1ncnc2c1ncn2[C@@H]1O[C@H](COC(=O)c2ccccc2)[C@](C)(OC(C)=O)[C@@]1(C)F | – | – | > 100 | > 100 | 48 (≈ 102 µM) | – |
| C[C@]1(O)[C@@H](CO)O[C@H](n2cnc3c(NCC4CC4)ncnc32)[C@]1(C)F | inactive | inactive | – | – | – | – |
| CC(=O)O[C@@]1(C)[C@@H](COC(=O)c2ccccc2)O[C@@H](n2cnc3c(NCc4ccco4)ncnc32)[C@]1(C)F | – | – | 32 (≈ 61.1 µM) | > 100 | 31 (≈ 59.2 µM) | – |
| CC(=O)O[C@@]1(C)[C@@H](COC(=O)c2ccccc2)O[C@@H](n2cnc3c(NCC4CC4)ncnc32)[C@]1(C)F | – | – | 17 (≈ 34.2 µM) | > 100 | 32 (≈ 64.3 µM) | – |
| CCOc1ncnc2c1ncn2[C@H]1O[C@H](COC(=O)c2ccccc2)[C@](C)(OC(C)=O)[C@@]1(C)F | inactive | inactive | – | – | – | – |
| C[C@]1(F)[C@H](n2cnc3c(N)ncnc32)O[C@H](CO)[C@@]1(C)O | – | – | > 100 | > 100 | > 100 | – |
| C[C@]1(O)[C@@H](CO)O[C@H](n2cnc3c(NCc4ccc(F)cc4)ncnc32)[C@]1(C)F | inactive | inactive | – | – | – | – |

| Structure (SMILES) | Activity (Influenza B virus [1]) | Activity (Influenza A virus [2]) | EC50 (Influenza B virus [3]) [µg/mL] | IC50 (MDCK) [µg/mL] | EC50 (Influenza A virus [4]) [µg/mL] | further results |
| --- | --- | --- | --- | --- | --- | --- |
| C[C@]1(O)[C@@H](CO)O[C@H](n2cnc3c(NC4CC4)ncnc32)[C@]1(C)F | inactive | inactive | – | – | – | – |
| C[C@]1(F)[C@@H](n2cnc3c(N)ncnc32)O[C@H](CO)[C@@]1(C)O | inactive | inactive | – | – | – | – |
| CC(=O)O[C@@]1(C)[C@@H](COC(=O)c2ccccc2)O[C@H](n2cnc3c(NCC4CC4)ncnc32)[C@]1(C)F | inactive | inactive | – | – | – | – |
| C[C@]1(O)[C@@H](CO)O[C@H](n2cnc3c(N4CCOCC4)ncnc32)[C@]1(C)F | inactive | inactive | – | – | – | – |
| CC(=O)O[C@@]1(C)[C@@H](COC(=O)c2ccccc2)O[C@H](n2cnc3c(O)ncnc32)[C@]1(C)F | inactive | inactive | – | – | – | – |
| CC(=O)O[C@@]1(C)[C@@H](COC(=O)c2ccccc2)O[C@@H](n2cnc3c(Cl)ncnc32)[C@]1(C)F | – | – | 3.7 (≈ 7.99 µM) | 18 (≈ 38.9 µM) | 7.1 (≈ 15.3 µM) | Ratio IC50/EC50 [5]: 15; Ratio IC50/EC50 [6]: 15; EC90 (Influenza B virus [7]): 6.3 µg/mL (≈ 13.6 µM); EC50 (Influenza A virus [8]): 1.26 µg/mL (≈ 2.72 µM); EC50 (Influenza B virus [9]): 1.2 µg/mL (≈ 2.59 µM); Ratio IC50/EC50 [10]: 2.9; EC90 (Influenza A virus [11]): 4.4 µg/mL (≈ 9.51 µM); EC50 (Influenza A virus [12]): 1.76 µg/mL (≈ 3.8 µM); EC50 (Influenza B virus [13]): 1.2 µg/mL (≈ 2.59 µM) |
| CC(=O)O[C@@]1(C)[C@@H](COC(=O)c2ccccc2)O[C@H](n2cnc3c(N4CCOCC4)ncnc32)[C@]1(C)F | inactive | inactive | – | – | – | – |
| C[C@]1(O)[C@@H](CO)O[C@H](n2cnc3c(NC4CCC4)ncnc32)[C@]1(C)F | inactive | inactive | – | – | – | – |
| CC(=O)O[C@@]1(C)[C@@H](COC(=O)c2ccccc2)O[C@@H](n2cnc3c(N4CCN(C)CC4)ncnc32)[C@]1(C)F | – | – | 42 (≈ 79.8 µM) | > 100 | > 100 | – |
| CC(=O)O[C@@]1(C)[C@@H](COC(=O)c2ccccc2)O[C@H](n2cnc3c(NC4CC4)ncnc32)[C@]1(C)F | inactive | inactive | – | – | – | – |
| CC(=O)O[C@@]1(C)[C@@H](COC(=O)c2ccccc2)O[C@H](n2cnc3c(N4CCN(C)CC4)ncnc32)[C@]1(C)F | inactive | inactive | – | – | – | – |
| CC(=O)O[C@]1(C)[C@@H](COC(=O)c2ccccc2)O[C@H](n2cnc3c(Cl)ncnc32)[C@]1(C)F | inactive | inactive | – | – | – | – |
| CC(=O)O[C@@]1(C)[C@@H](COC(=O)c2ccccc2)O[C@@H](n2cnc3c(NCc4ccc(F)cc4)ncnc32)[C@]1(C)F | – | – | 30 (≈ 54.4 µM) | 36 (≈ 65.3 µM) | 32 (≈ 58 µM) | – |
| C[C@]1(O)[C@@H](CO)O[C@H](n2cnc3c(O)ncnc32)[C@]1(C)F | inactive | inactive | – | – | – | – |
| CC(=O)O[C@@]1(C)[C@@H](COC(=O)c2ccccc2)O[C@@H](n2cnc3c(O)ncnc32)[C@]1(C)F | – | – | 65 (≈ 146 µM) | > 100 | 33 (≈ 74.3 µM) | – |
| CC(=O)O[C@@]1(C)[C@@H](COC(=O)c2ccccc2)O[C@@H](n2cnc3c(NC4CC4)ncnc32)[C@]1(C)F | – | – | 20 (≈ 41.4 µM) | > 100 | 50 (≈ 103 µM) | – |
